From article PMC4005002 (Anti-cancer drugs, 2013)
“And” between values parts separate entries of the source, which are not always exact repeats. Equal values may be shown once. Read-outs that look alike come from different tables or passages of the source. Values belong to the compound of their own block, whether it stands above or below them.

What was measured:
[1] = system: children and adolescents with refractory solid tumors; experiment: Phase I dose escalation of Tem in combination with VPA: toxicity; type: in vivo
HDAC activity in PBMC = experiment: Histone H4 acetylation in peripheral blood mononuclear cells; type: in vivo, human; conditions: data from subject 6, VPA with Tem
Procedure, shortened: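 PBMC isolated on Ficoll and stored at −80 C. Extracts normalized to cell number were run on SDS-PAGE and blotted with rabbit anti-tetra-acetyl H4 (1:2000) and anti-pan-H4 (1:1000). Scanned blots were quantified.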

[2] = VPA serum/plasma levels during treatment; type: in vivo, human
acetylated H4 = conditions: phase I study of VPA alone, half of the subjects; cited from earlier work
histone acetylation = conditions: cited from earlier work
[3] = Tem pharmacokinetics in whole blood; type: in vivo, human; conditions: for AUC(0-t): 0 to 24 hours post dose
[4] = system: pediatric patients with recurrent/refractory solid tumors; conditions: cited from earlier work
[5] = cited from earlier work; for median Cmax: children

concentration at 24 h ([2]; human, plasma, oral): 52000 ng/mL
VPA level at grade 2 thrombocytopenia ([2]; one patient, resolved after holding VPA for 3 days): 56 µg/mL
VPA range ([2]; patient 1, Tem 60 mg/m^2): 26–72 (NA) mcg/mL
VPA range ([2]; patient 2, Tem 60 mg/m^2): 78 to 112 µg/mL
VPA range ([2]; patient 3, Tem 60 mg/m^2): <10 to 91 µg/mL
VPA range ([2]; patient 4, Tem 35 mg/m^2): 68 to 108 µg/mL
VPA range ([2]; patient 5, Tem 35 mg/m^2): 13 to 87 µg/mL
VPA range ([2]; patient 6, Tem 35 mg/m^2): 22 to 78 µg/mL
VPA level at the time of maximum symptoms (grade 3 bilateral plantar pain) ([2]; subject #5, beginning of 4th month of treatment): 87 µg/mL
Structure (SMILES): CCCC(CCC)C(=O)O [VPA, Valproic Acid]
VPA levels with which toxicity seemed to correlate ([1]; Tem plus VPA): > 75 µg/mL
fatigue attributed to VPA ([1]; in vivo): dose-limiting fatigue
VPA plasma levels required to inhibit HDAC activity in PBMC (HDAC activity in PBMC): > 70 µg/dL
VPA level at time of grade 3 toxicity ([2]; patient 2, Tem 60 mg/m^2): 85 µg/mL and 112 µg/mL
VPA level at time of grade 3 toxicity ([2]; patient 3, Tem 60 mg/m^2): 91 µg/mL
VPA level at time of grade 3 toxicity ([2]; patient 4, Tem 35 mg/m^2): 108 µg/mL
VPA level at time of grade 3 toxicity ([2]; patient 5, Tem 35 mg/m^2): 87 µg/mL
VPA level at time of grade 3 toxicity ([2]; patient 6, Tem 35 mg/m^2): 78 µg/mL
VPA levels associated with increased acetylated H4 (acetylated H4): 55 to 100 µg/mL
VPA levels needed before acetylation is significantly affected (histone acetylation): greater than 100 mcg/mL

Structure (SMILES): CO[C@H]1C[C@@H]2CC[C@@H](C)[C@@](O)(O2)C(=O)C(=O)N2CCCC[C@H]2C(=O)O[C@H]([C@H](C)C[C@@H]2CC[C@@H](OC(=O)C(C)(CO)CO)[C@H](OC)C2)CC(=O)[C@H](C)/C=C(\C)[C@@H](O)[C@@H](OC)C(=O)[C@H](C)C[C@H](C)/C=C/C=C/C=C/1C [Tem, Temsirolimus]
tolerable dose of Tem with VPA ([1]; IV weekly with VPA PO TID): 35 mg/m^2/week
MTD of Tem in combination with VPA ([1]; IV weekly, VPA doses dropped using fatigue as endpoint): 35 mg/m2/wk
dose of Tem well tolerated / likely MTD when combined with VPA ([1]; IV weekly, only 3 patients treated at this dose): 35 mg/m^2
mucositis at the lower dose ([1]; human, in vivo): mucositis limited to grade 1 or 2, with the exception of one subject with grade 3
Peak Tem levels, range over patients ([3]; Tem 60 mg/m^2 dose level with VPA, both cycles): 757–1,220 ng/mL
Tmax ([3]; cycle 5, Tem 35 mg/m^2 IV weekly with VPA, median, N = 2): 30 min
Tmax ([3]; human, whole blood, iv, 35 mg/m^2): 39.6 min
AUC(0-t) ([3]; human, whole blood, iv, 35 mg/m^2, AUClast, cycle 1, Tem 35 mg/m^2 IV weekly with VPA, median, N = 3): 7550 ng·h/mL
AUC(0-t) ([3]; human, whole blood, iv, 60 mg/m^2, AUClast, cycle 1, Tem 60 mg/m^2 IV weekly with VPA, median, N = 2): 8330 ng·h/mL
half-life ([3]; human, whole blood, iv, T1/2, cycle 5, Tem 60 mg/m^2 IV weekly with VPA, N = 1): 504 min
MTD of Tem as single agent ([4]; pediatric study): more than 150 mg/m^2 IV/week
MTD of Tem alone ([4]; phase I pediatric study): 150 mg/m^2
median Cmax ([5]; Tem 25 mg/m^2 without VPA): 448 ng/mL
median Cmax ([5]; Tem 75 mg/m^2 without VPA): 442 ng/mL
Peak Tem levels, range ([5]; children who had received 75 mg/m^2 Tem without VPA): 369 to 630 ng/mL
